High-throughput results from PubChem BioAssay.
Sampled rows, rich in hits. Any-hit rate of the full collection: about 1.2%.
proCasp3 act: activates human procaspase-3; activation, % at 8.5 µM; recombinant procaspase-3 D3A, Ac-DEVD-pNA absorbance 405 nm; 330,000 tested, 0.11% active;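 active = activation above the mean of all tested compounds plus 3 SD, cut at about 21% in these data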;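 also: 0% = DMSO alone and 100% = DMSO wells spiked with extra 5 µM PC-3 D3A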
Target sequence (P42574 whole entry D9A/D28A/D175A): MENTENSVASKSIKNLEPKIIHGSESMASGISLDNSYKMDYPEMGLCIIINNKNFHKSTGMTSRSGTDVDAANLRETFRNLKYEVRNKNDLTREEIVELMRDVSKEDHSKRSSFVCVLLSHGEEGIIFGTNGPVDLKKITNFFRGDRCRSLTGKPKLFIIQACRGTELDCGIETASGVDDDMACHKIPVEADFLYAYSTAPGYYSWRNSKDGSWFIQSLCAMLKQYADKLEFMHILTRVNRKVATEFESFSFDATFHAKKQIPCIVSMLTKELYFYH
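Technique: 405 nm absorbance of p-nitroaniline, reads at 0 and 120 min; Test system: Procaspase-3 D3A mutant; Incubation: 1 h enzyme-compound preincubation, then 2 h substrate reaction, 25 °C; Repeats: singlicate, each compound tested once; Benchmarks: low control DMSO wells, high control DMSO plus 5 µM PC-3 D3A.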
IDE cell inh: inhibits human insulin-degrading enzyme in HEK cells. P14735. FAbetaB cleavage, fluorescence polarization. inhibition, % at 5.59 µM. 320,000 tested, 0.41% active. AID 434962;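 active = percent inhibition above the average of all tested compounds plus 3 SD, set per screening campaign, cut at about 16% in these data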;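 also: IDE supplied by intact live HEK cells; FP after avidin binding of uncleaved biotin substrate so inhibition keeps polarization high; 0% = DMSO wells and 100% = 60 µM reference IDE inhibitor Ii1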
TPT1 inhibitor: C. albicans TPT1 enzyme inhibition. recombinant caTPT1, FP RNA substrate dephosphorylation. inhibition, % at 5 µM. 300,000 tested, 0.81% active;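 active = inhibition above the mean of all tested compounds plus 3 SD, set per screening campaign, cut at about 24% in these data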;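 also: plate controls were DMSO alone for no effect and ferristatin control at 100 nM for full effect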
procasp7 counter: activates human procaspase-7, counter-screen for procaspase-3 activators; activation, % at 8.5 µM; 330,000 tested, 0.093% active; recombinant procaspase-7, Ac-DEVD-pNA absorbance 405 nm; D23A/D198A/D206A triple mutant, cannot self-cleave; scale: DMSO 0, 5 µM enzyme 100; AID 463210;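 active = percent activation above the screen-wide mean plus 3 SD, cut at about 25% in these data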
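signal = Epi-absorbance of released pNA at 405 nm, two timepoints | assay system = Uncleavable procaspase-7 mutant enzyme | reagent = Ac-DEVD-pNA substrate, 400 µM as added | times = 1 h enzyme–compound preincubation and 2 h substrate reaction, both 25 °C | benchmarks = low DMSO alone, high DMSO plus 5 µM PC-7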
IDE act: boosts human insulin-degrading enzyme activity in HEK cells; P14735; FAbeta-B cleavage, fluorescence polarization; 0% vehicle, 100% cell-free pure enzyme wells; activation, % at 5.96 µM; 340,000 tested, 0.073% active; AID 493087;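 active = activation above the mean of all tested compounds plus 3 SD, set per screening campaign, cut at about 17% in these data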
caTPT1 confirm: TPT1 (C. albicans) inhibition, confirmation | 2,400 tested, 74% active | AID 2149 | recombinant caTPT1, fluorescence polarization, RNase T1 coupled | shares compounds with TPT1 inhibitor | inhibition, % at 5 µM;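 active = inhibition above the primary screen limit, the mean inhibition of all tested compounds plus 3 SD, cut at about 25% in these data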
RNase T1 counter: counter-screen for TPT1 inhibitors: inhibitors of Aspergillus oryzae RNase T1; shares compounds with TPT1 inhibitor; RNase T1 cleavage, fluorescence polarization, 1536-well; inhibition, % at 5 µM; 2,400 tested, 83% active; AID 2153;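 active = inhibition above the solvent-only control well mean plus 3 SD, limit set per screening run, cut at about 23% in these data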;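 also: plate controls were DMSO wells with enzyme for no effect and wells without RNase T1 for full effect; inhibitors block cleavage so intact labeled substrate keeps polarization high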
Target sequence (P00651 whole entry, looked up): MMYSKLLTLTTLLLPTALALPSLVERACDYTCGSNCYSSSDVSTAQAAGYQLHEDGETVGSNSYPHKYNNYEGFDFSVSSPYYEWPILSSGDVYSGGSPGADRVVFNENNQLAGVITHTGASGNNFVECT
* hit, by the source's call; / = no result given.

SMILES	proCasp3 act	IDE cell inh	TPT1 inhibitor	procasp7 counter	IDE act	caTPT1 confirm	RNase T1 counter
Cc1cccc(N=C2NC(=O)/C(=C/c3cccn3C)S2)c1C	5.3	10.4	25.4*	-11.0	-11.9	37.1*	49.1*
C#CCOc1ccc(/C=C2\SC(=S)N(Cc3cccnc3)C2=O)cc1	-0.2	-1.1	-2.7	-7.3	2.6	/	/
CN(C)c1nc(NNC(=O)c2ccccc2)nc(N(C)C)n1	/	/	/	/	6.0	/	/
COc1cccc(C2CCCCN2Cc2nc(-c3ccc(C)o3)oc2C)c1 (stereo not drawn)	-2.6	3.0	27.2*	-3.5	-7.0	30.6*	40.9*
COc1ccc2nc(-c3ccccc3)[nH]c(=O)c2c1	/	/	/	/	0.0	/	/
Nc1ccc(/C=C/C(=O)c2ccco2)cc1	-7.2	14.6	72.7*	-10.4	-11.1	80.8*	91.5*
C/C(Cl)=C\CSc1nnc2n(N)c(=O)c3ccccc3n12	-2.5	2.7	-0.6	0.1	-0.2	/	/
C=CCNc1nc(N)c([N+](=O)[O-])c(Nc2cccc(Cl)c2)n1	2.7	3.2	36.3*	-5.7	2.5	2.8	5.2
Cc1ccc(OCC(=O)Nc2cccnc2Cl)cc1C	-2.4	-0.7	1.4	-3.4	3.3	/	/
CN(/N=C/c1ccc(-c2ccc([N+](=O)[O-])cc2)o1)c1ccccc1	-12.3	11.1	72.5*	-2.6	-24.8	73.8*	81.5*
Cc1nn(-c2ccccc2)c(N2CCCC2)c1/C=C1\N=C(c2ccc(OC(C)C)cc2)OC1=O	-5.7	-0.9	43.3*	-0.6	4.6	72.6*	81.4*
O=C(O)c1cccc(Cn2c(Cl)c(/C=N/Nc3ccccc3)sc2=O)c1	-11.1	0.8	48.0*	-26.7	-7.0	65.2*	78.6*
C=CCN1C(=O)S/C(=C\c2ccc(N3CCOCC3)cc2C)C1=O	-4.8	1.5	66.3*	-20.8	1.7	54.3*	65.9*
COc1ccc(/C=C(\C#N)C(=O)C(C)(C)n2cncn2)cc1	-0.8	6.7	33.5*	1.9	0.3	2.8	4.1
NC(=S)N/N=C/c1ccc(-c2ccc([N+](=O)[O-])cc2)o1	-23.4	-1.4	27.4*	-7.6	-4.1	35.9*	47.3*
CNc1nc(N)c([N+](=O)[O-])c(Nc2cccc(Cl)c2)n1	3.2	1.7	0.4	1.8	/	/	/
COc1cc(/C=C(\C#N)C(=O)c2ccc(O)c(O)c2)cc(I)c1O	-9.3	3.1	129.2*	-3.7	-20.9	180.3*	160.9*
Nc1c(C(=O)c2ccc(Cl)cc2)sc2nsc(SCCN3CCOCC3)c12	-15.1	3.5	41.2*	-24.0	-25.2	57.0*	69.0*
CSc1ccc(NC(=O)C(C)N2CCN(C)CC2)cc1 (stereo not drawn)	5.8	-1.5	-2.4	0.7	0.1	/	/
COCc1c(C(=O)OC)nnn1-c1ccc(C(F)(F)F)cc1[N+](=O)[O-]	-0.5	-3.1	-0.5	5.7	4.2	/	/
CN(C)CCCN(C(=O)CCc1ccccc1)c1nc2ccc(F)cc2s1	-7.7	0.1	1.5	3.5	2.4	/	/
COc1ccccc1/C=C/C=C1\Oc2c(ccc(O)c2CN2CCN(CCO)CC2)C1=O	-4.1	16.1	39.4*	-13.6	-29.6	46.0*	54.4*
Cc1ccc(CNC(=O)c2ccc3c(=O)c(O)c(-c4ccc(C)cc4)[nH]c3c2)cc1	9.6	-4.5	0.3	13.0	5.8	/	/
COc1ccc2c(c1)CC/C(=C\Nc1ccc3c(c1)OCO3)C2=O	-15.1	2.3	64.8*	-40.1	-3.9	73.5*	87.4*
Cc1ccc(C(=O)NNC(=O)CCCN2C(=O)/C(=C/c3ccccc3Cl)SC2=S)cc1	-1.2	15.6	38.5*	-0.6	3.2	6.9	11.9
Oc1cc2c(cc1O)[C@H]1c3ccc(O)c(O)c3OC[C@@]1(O)C2	-4.9	0.7	/	-22.8	-14.4	/	/
O=c1nc(/C=C/c2cccn2-c2ccc([N+](=O)[O-])cc2)cc(C(F)(F)F)[nH]1	-3.8	1.4	83.7*	6.4	6.1	46.9*	66.0*
COc1ccc(/C=C2\N=C(c3ccc(C)cc3)OC2=O)cc1	-1.1	1.3	-4.8	2.5	5.0	/	/
